Screening data: PubChem BioAssay, several laboratories
KCNQ1 inh – human KCNQ1 channel inhibition. P51787. CHO-K1 KCNQ1, FluxOR thallium flux fluorescence; active compounds read high. B-score at 10 µM. actives 1.3% (n = 310,000);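 active = compounds whose thallium flux B-score, printed positive for inhibition, exceeds three library SD while starting fluorescence stays within three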;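 note: channel opened by potassium depolarization with thallium stimulus after 20 min compound exposure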
Target sequence (P51787 whole entry, looked up): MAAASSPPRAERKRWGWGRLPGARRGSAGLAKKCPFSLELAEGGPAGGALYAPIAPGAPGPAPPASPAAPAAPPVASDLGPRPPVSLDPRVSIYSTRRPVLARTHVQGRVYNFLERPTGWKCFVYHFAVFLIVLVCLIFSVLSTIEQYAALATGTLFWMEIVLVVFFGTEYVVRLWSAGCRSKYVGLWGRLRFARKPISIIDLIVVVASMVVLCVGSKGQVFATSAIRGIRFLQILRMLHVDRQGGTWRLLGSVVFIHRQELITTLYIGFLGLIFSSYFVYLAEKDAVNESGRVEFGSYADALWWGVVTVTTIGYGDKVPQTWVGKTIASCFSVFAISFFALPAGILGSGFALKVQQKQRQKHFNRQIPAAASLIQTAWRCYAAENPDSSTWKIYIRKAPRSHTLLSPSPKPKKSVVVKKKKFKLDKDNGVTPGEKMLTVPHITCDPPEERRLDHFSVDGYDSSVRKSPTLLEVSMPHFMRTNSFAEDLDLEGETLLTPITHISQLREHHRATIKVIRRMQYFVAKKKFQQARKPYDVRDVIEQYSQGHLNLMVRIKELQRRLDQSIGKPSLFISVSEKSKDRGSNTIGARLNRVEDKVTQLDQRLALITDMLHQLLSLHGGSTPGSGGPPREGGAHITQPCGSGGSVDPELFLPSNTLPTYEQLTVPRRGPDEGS
KCC2 mod – modulates chloride dependent transport by human KCC2; B-score of Tl+ flux slope (higher = more flux/activation; lower = inhibition) at 10 µM; actives 2.2% (n = 190,000); Q9H2X9; KCC2 cells, thallium flux FluoZin-2 fluorescence;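 active = thallium flux slope and its plate-corrected score both differing from the plate sample mean at a set confidence after two filtering rounds, in either direction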;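 note: slope of fluorescence scaled to starting intensity during 10 to 20 s after thallium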
hERG protect – hERG (human) protection from proarrhythmic block | actives 0.51% (n = 310,000) | activation (rescue from dofetilide block), less the hit threshold, % at 10 µM | AID 1511 | CHO-hERG, FluxOR thallium flux, dofetilide IC70 present | Q12809;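 active = activation above the mean of controls blocked by dofetilide plus 5 SD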;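 note: thallium influx through hERG after potassium depolarization seen as dye fluorescence rise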
AI-2 QS mod – modulators of Vibrio harveyi AI-2 quorum sensing system; Vibrio harveyi JMH597 AI-2 luminescence/OD600 ratio, 9 h; active compounds read low; strain lacks LuxN and CqsS sensors; 0 = neutral-control median; activity change, % at 7.5 µM; actives 0.4% (n = 300,000); AID 2094; in the data active = activity change below about -75%, passing the limit was not always enough; inconclusive = no clear call, values can overlap the other calls;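 note: luminescence divided by OD600 gain over 9 h not by final OD600 alone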
KCNQ1 pot – human KCNQ1 channel potentiation or activation; P51787; CHO-K1 KCNQ1, thallium flux FluxOR fluorescence; active compounds read high; B-score at 10 µM; actives 0.35% (n = 310,000);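 active = fluorescence ratio B-score, a plate-corrected score, at least three library SD, with initial intensity B-score within 5 SD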
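assay system = CHO-K1 cells stably expressing KCNQ1 | medium = assay buffer, equal DMSO in all wells | timing = 37 °C overnight plating, 90-min dark dye load, 20-min compound pretreatment | measured by = kinetic FluxOR thallium fluorescence, 10-s 1-Hz baseline, 110-s post-stimulus read | measure = fluorescence change relative to baseline, converted to B score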
SUMO Mot1 rescue – blocks SUMOylation pathway, rescuing yeast Mot1-301 growth. AID 2716. S. cerevisiae Mot1-301 growth rescue, ATP luminescence, 38.5C; percent above DMSO median, 100 means doubled. growth rescue, % at 18.8 µM. actives 1% (n = 320,000);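 active = every valid replicate shows activation above 250% relative to neutral control wells; inactive = the rest, any valid replicate at or below 250%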;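 note: OY570 slx delta 5 strain wells were the positive control but not used for scaling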
JMH597 growth rt – retest Vibrio harveyi JMH597 growth inhibition; OD600 absorbance, 9 h; lacks LuxN and CqsS sensors; shares compounds with AI-2 QS mod; growth inhibition, % at 7.5 µM; AID 2726; actives 1% (n = 750);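 active = every replicate shows growth inhibition above 50%; inconclusive = at least half, but not all, replicates pass that cutoff; inactive = fewer than half of replicates pass it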
BB721 lum counter – retest counter-screen: luminescence loss in constitutive-on quorum sensing strain BB721; Vibrio harveyi BB721 luminescence, 9 h; shares compounds with AI-2 QS mod; actives 95% (n = 750); inhibition, % at 7.5 µM;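 active = inhibition above about 80% in every replicate, not just on average, limit read from the data; inconclusive = at least half of replicates past the limit, but not all; inactive = fewer than half of replicates past the limit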
BB721 growth – retest: blocks Vibrio harveyi BB721 growth | actives 3% (n = 750) | AID 2728 | growth inhibition, % at 7.5 µM | OD600 absorbance, 9 h | shares compounds with AI-2 QS mod;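 active = every replicate shows growth inhibition above 50%; inconclusive = at least half but not all replicates above 50% inhibition; inactive = under half of replicates above 50% inhibition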
JMH597 AI-2 mod – Vibrio harveyi AI-2 signaling luminescence modulation – JMH597 strain, confirmation; Vibrio harveyi JMH597 AI-2 quorum sensing luminescence, 9 h; luxN and CqsS knockout, AI-2 only; shares compounds with AI-2 QS mod; inhibition, % at 7.5 µM; actives 97% (n = 750); AID 2736;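 active = every replicate shows more than 75% inhibition of signal versus neutral control wells; inconclusive = half to three quarters of replicates exceed 75% inhibition; inactive = fewer than half of replicates exceed 75% inhibition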
* = called active by the depositor; i = inactive; ? = inconclusive; · = no result given. A selection: hits, their analogues and other compounds. The true share with any hit is near 4.2%.

SMILES	KCNQ1 inh	KCC2 mod	hERG protect	AI-2 QS mod	KCNQ1 pot	SUMO Mot1 rescue	JMH597 growth rt	BB721 lum counter	BB721 growth	JMH597 AI-2 mod
O=C(NCc1ccc(Cl)cc1)C(=O)c1c[nH]c2ccccc12	i	0.29	-11	-89*	i	-7	-18	97*	-31	98*
CN(CC(=O)Nc1ccc(Cl)cc1F)C1=NS(=O)(=O)c2ccccc21	·	·	·	·	·	-6	·	·	·	·
Cc1ccc(Oc2ccc(NC(=O)CSc3n[nH]c(N)n3)cc2)cc1	i	-1.4	-2	-94*	i	65	-3	95*	-8	98*
Cc1ccc(O)c(N/C=C/C(=O)c2ccc(F)cc2)c1	i	·	-8	?	i	7	21	86*	33	89*
Clc1ccc(OCCn2cnc(Cl)c2Cl)cc1	i	0.049	-14	-84*	i	-20	11	88*	-330	92*
N/C(=N\OC(=O)COc1ccccc1)c1cccnc1	i	·	-5	-88*	i	40	25	95*	19	97*
CC1Cc2ccccc2N1C(=O)COC(=O)c1ccc(Br)o1 (stereo not given)	i	-2.2	-16	-3	i	12	·	·	·	·
FC(F)(F)c1ccccc1/C=N/n1c(COc2ccccc2)n[nH]c1=S	i	·	-6	27	i	-7	·	·	·	·
NNC(=O)c1c[nH]c2ccc(OCc3ccccc3)cc12	i	·	-5	17	i	0	·	·	·	·
O=C(Cn1cnc2ccccc2c1=O)Nc1ccc2c(c1)CCC2	i	·	-14	-83*	i	-6	7	99*	-6	99*
C[C@H](CO)N1C[C@H](C)[C@@H](CN(C)Cc2ccc(C(=O)Nc3ccccc3N)cc2)Oc2c(NC(=O)C3CCCCC3)cccc2C1=O	·	·	·	·	·	-13	·	·	·	·
O=C1CN(C(=O)COC(=O)CCCOc2ccccc2)c2ccccc2N1	i	-0.73	-1	-81*	i	105	-7	94*	-17	96*
Cc1cc(C)cc(NC(=O)CN2C(=O)NC(C)(c3ccccc3)C2=O)c1 (stereo not given)	i	-0.93	-10	-83*	i	-12	-23	86*	-31	92*
C(=N\c1ncnc2sccc12)/NOCc1ccccc1	i	0.88	-12	-95*	i	-15	-11	98*	-24	98*
O=C(NCc1nc(-c2ccc(C(F)(F)F)cc2)no1)c1cccs1	i	-1.5	-2	-94*	i	-2	-19	96*	-13	97*
CC(=O)c1cccc(NC(=O)CN2C(=O)c3ccccc3C2=O)c1	i	·	-6	-96*	i	8	4	99*	1	100*
Cc1ccsc1/C=C(\CC(=O)O)c1nc2ccccc2o1	i	·	-8	14	i	-9	·	·	·	·
O=C(/C=C/c1ccccc1Cl)NCc1ccco1	i	·	-8	-83*	i	3	5	93*	18	94*
COc1ccc(NC(=O)N2CCN(c3nc(-c4cccc(OC)c4)cs3)CC2)cc1	i	-0.75	-8	17	i	21	·	·	·	·
Cc1cccc(NCc2nc(-c3ccccc3)no2)c1	i	0.77	-13	?	i	5	12	96*	-11	98*
O=C(CNC(=O)c1ccco1)NCC(=O)OCc1ccc(Cl)cc1	i	·	-4	·	i	-20	·	·	·	·
CCOC(=O)c1cccc(NC(=O)Cn2nc(C)n3cccc3c2=O)c1	i	·	-8	-97*	i	-12	22	100*	12	100*
Cc1c(C(=O)NC2CCN(Cc3ccccc3)C2)oc2c(Cl)cccc12 (stereo not given)	i	·	-14	10	i	-15	·	·	·	·
CC1(c2ccccc2)NC(=O)N(CC(=O)NC(=O)NCc2ccco2)C1=O (stereo not given)	i	0.14	-6	-82*	i	-21	-16	88*	-6	92*
CCOC(=O)N1CCN(C(=O)CSc2nc3c([nH]c4ccccc43)c(=O)n2CC)CC1	i	·	3	-2	i	0	·	·	·	·
SMILES	KCNQ1 inh	KCC2 mod	hERG protect	AI-2 QS mod	KCNQ1 pot	SUMO Mot1 rescue	JMH597 growth rt	BB721 lum counter	BB721 growth	JMH597 AI-2 mod
O=C(Nc1ccc(Nc2ccccc2)cc1)c1ccc(Cl)cc1[N+](=O)[O-]	i	·	-5	-86*	i	15	52	?	21	91*
CN(Cc1ccccc1)c1ccc(C(CC(N)=O)NC(=O)c2ccccc2)cc1[N+](=O)[O-] (stereo not given)	i	·	-9	22	i	11	·	·	·	·
CCN(CC(=O)NCc1cccs1)C(=O)CCC(=O)c1ccc(F)cc1	i	·	-11	29	i	50	·	·	·	·
COc1ccc(CCNC(=O)C(=O)NCC2CCCN2S(=O)(=O)c2ccccc2)cc1OC (stereo not given)	i	·	-18	-2	i	181	·	·	·	·
O=C(Nc1ccc(S(=O)(=O)N2CCCC2)cc1)C1CCCCC1	i	·	-9	-83*	i	-6	14	93*	19	96*
c1ccc(-c2nc(NCc3cccs3)c3ccccc3n2)cc1	i	·	-8	40	i	8	·	·	·	·
O=C(CN1C(=O)c2ccccc2C1=O)Nc1cccc(Cl)c1	i	·	-10	-93*	i	209	11	99*	3	99*
COc1ccc(/C=N/NC(=O)Cn2cnc3ccccc3c2=O)cc1OC	i	0.47	-8	-91*	i	-8	-6	97*	-12	98*
COc1ccc(Oc2cn[nH]c2-c2ccc(O)cc2O)cc1	i	·	-13	-90*	i	7	?	97*	?	98*
C=CCNC(=O)NC(=O)CN1C(=O)NC(c2ccccc2)(c2ccccc2)C1=O	i	·	-16	-85*	i	4	-4	94*	-9	96*
CCC(C)(C)NC(=O)C1CCN(c2nc(OC)nc(OC)n2)CC1	i	-0.22	3	21	i	·	·	·	·	·
